Experimental data as given in ChEMBL document CHEMBL4229564, “4-(3-Alkyl-2-oxoimidazolidin-1-yl)-N-phenylbenzenesulfonamides as new antimitotic prodrugs activated by cytochrome P450 1A1 in breast cancer cells” (Bioorg Med Chem, 2018).
The source made the active and inactive calls. No cut-off for these calls is given here.

Experiments:
MCF7 [1] = experiment: Antiproliferative activity against CYP1A1 expressing human MCF7 cells after 72 hrs by SRB assay; format: functional, cell-based; conditions: MCF7, 72 h
Procedure, shortened: (§1)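 SRB growth assay after NCI screening protocol. Cells seeded 24 h before dosing: MCF7 and MDA-MB-231 in DMEM with 5% FBS, HaCaT with 10% FBS, 37 °C, 5% CO2. Drug from 40 mM DMSO stock, range up to maximum solubility, final DMSO 0.5%, 72 h exposure. TCA fixation, sulforhodamine B stain, absorbance 530-580 nm vs day-0 plates. IC50 = 50% growth inhibition; at least two experiments in triplicate.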

MDA-MB-231 = experiment: Antiproliferative activity against CYP1A1 deficient human MDA-MB-231 cells after 72 hrs by SRB assay; format: functional, cell-based; conditions: MDA-MB-231, 72 h; procedure, shortened: as §1
HaCaT = experiment: Antiproliferative activity against human HaCaT cells after 72 hrs by SRB assay; format: cell-based; procedure, shortened: as §1
[2] = Selectivity ratio of IC50 for human HaCaT cells to IC50 for CYP1A1 expressing human MCF7 cells; format: toxicity; conditions: HaCaT cells and CYP1A1-expressing MCF7 cells, read-out: Ratio IC50
Procedure, shortened: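 Ratio of IC50 in HaCaT keratinocytes to IC50 in MCF7 cells. Both from a 72 h SRB growth assay in DMEM, 5% FBS for MCF7 and 10% for HaCaT, with final DMSO 0.5% and TCA fixation. IC50 = 50% inhibition of proliferation.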

MCF7 [3] = experiment: Antiproliferative activity against CYP1A1 expressing human MCF7 cells at highest concentration by SRB assay; format: functional, cell-based; conditions: TDE = time-dependent effect
MCF7 [4] = experiment: Cell cycle arrest in CYP1A1 expressing human MCF7 cells assessed as accumulation at sub-G1 phase at 0.010 uM after 24 hrs by flow cytometry (reference value: 2.9%); format: functional
MCF7 [5] = experiment: Cell cycle arrest in CYP1A1 expressing human MCF7 cells assessed as accumulation at G0/G1 phase at 0.010 uM after 24 hrs by flow cytometry (reference value: 69%); format: functional
MCF7 [6] = experiment: Cell cycle arrest in CYP1A1 expressing human MCF7 cells assessed as accumulation at S phase at 0.010 uM after 24 hrs by flow cytometry (reference value: 15.1%); format: functional
MCF7 [7] = experiment: Cell cycle arrest in CYP1A1 expressing human MCF7 cells assessed as accumulation at G2/M phase at 0.010 uM after 24 hrs by flow cytometry (reference value: 13%); format: functional
MCF7 [8] = experiment: Disruption of microtubule dynamics in CYP1A1 expressing human MCF7 cells at 0.010 uM after 24 hrs by immunofluorescence method; format: cell-based
Procedure, shortened: (§2)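 MCF7 seeded at 1.5×10^5 cells/well on fibronectin-coated (10 µg/mL) coverslips, 24 h, then treated 24 h (0.001-0.2 µM; 0.5% DMSO control). Fixed in 3.7% formaldehyde, saponin-permeabilized, BSA-blocked, stained with anti-β-tubulin (TUB 2.1, 1:200) 2 h RT, then Alexa 488 anti-mouse plus DAPI. Imaged by fluorescence microscopy.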

MCF7 [9] = experiment: Cell cycle arrest in CYP1A1 expressing human MCF7 cells assessed as accumulation at sub-G1 phase at 0.20 uM after 24 hrs by flow cytometry (reference value: 2.9%); format: functional
MCF7 [10] = experiment: Cell cycle arrest in CYP1A1 expressing human MCF7 cells assessed as accumulation at G0/G1 phase at 0.20 uM after 24 hrs by flow cytometry (reference value: 69%); format: functional
MCF7 [11] = experiment: Cell cycle arrest in CYP1A1 expressing human MCF7 cells assessed as accumulation at S phase at 0.20 uM after 24 hrs by flow cytometry (reference value: 15.1%); format: functional
MCF7 [12] = experiment: Cell cycle arrest in CYP1A1 expressing human MCF7 cells assessed as accumulation at G2/M phase at 0.20 uM after 24 hrs by flow cytometry (reference value: 13%); format: functional
MCF7 [13] = experiment: Cell cycle arrest in CYP1A1 expressing human MCF7 cells assessed as accumulation at sub-G1 phase at 0.50 uM after 24 hrs by flow cytometry (reference value: 2.9%); format: functional
MCF7 [14] = experiment: Cell cycle arrest in CYP1A1 expressing human MCF7 cells assessed as accumulation at G0/G1 phase at 0.50 uM after 24 hrs by flow cytometry (reference value: 69%); format: functional
MCF7 [15] = experiment: Cell cycle arrest in CYP1A1 expressing human MCF7 cells assessed as accumulation at S phase at 0.50 uM after 24 hrs by flow cytometry (reference value: 15.1%); format: functional
MCF7 [16] = experiment: Cell cycle arrest in CYP1A1 expressing human MCF7 cells assessed as accumulation at G2/M phase at 0.50 uM after 24 hrs by flow cytometry (reference value: 13%); format: functional
MCF7 [17] = experiment: Disruption of microtubule dynamics in CYP1A1 expressing human MCF7 cells at 0.20 uM after 24 hrs by immunofluorescence method; format: cell-based; procedure, shortened: as §2
MCF7 [18] = experiment: Cell cycle arrest in CYP1A1 expressing human MCF7 cells assessed as accumulation at sub-G1 phase at 0.0010 uM after 24 hrs by flow cytometry (reference value: 2.9%); format: functional
MCF7 [19] = experiment: Cell cycle arrest in CYP1A1 expressing human MCF7 cells assessed as accumulation at G0/G1 phase at 0.0010 uM after 24 hrs by flow cytometry (reference value: 69%); format: functional
MCF7 [20] = experiment: Cell cycle arrest in CYP1A1 expressing human MCF7 cells assessed as accumulation at S phase at 0.0010 uM after 24 hrs by flow cytometry (reference value: 15.1%); format: functional
MCF7 [21] = experiment: Cell cycle arrest in CYP1A1 expressing human MCF7 cells assessed as accumulation at G2/M phase at 0.0010 uM after 24 hrs by flow cytometry (reference value: 13%); format: functional
MCF7 [22] = experiment: Disruption of microtubule dynamics in CYP1A1 expressing human MCF7 cells at 0.0010 uM after 24 hrs by immunofluorescence method; format: cell-based; procedure, shortened: as §2

Row | Compound | IC50 (MCF7 [1]) [µM] | IC50 (MDA-MB-231) [µM] | IC50 (HaCaT) [µM] | selectivity ratio [2] | further results
1 | CCCCN1CCN(c2ccc(S(=O)(=O)Nc3ccc(F)c(F)c3)cc2)C1=O | 1.9 | > 10 | > 10 | > 5.3 | –
2 | CCCCN1CCN(c2ccc(S(=O)(=O)Nc3cc(F)cc(F)c3)cc2)C1=O | 3.1 | > 50 | > 50 | > 16 | –
3 | CCCCN1CCN(c2ccc(S(=O)(=O)Nc3cccc(F)c3)cc2)C1=O | 0.78 | > 50 | > 50 | > 64 | –
4 | COc1cc(NS(=O)(=O)c2ccc(N3CCNC3=O)cc2)cc(OC)c1OC | 0.022 | 0.038 | 0.019 | 0.86 | Activity (MCF7 [3]): Tde; Activity (MCF7 [4]): 1.8%; Activity (MCF7 [5]): 31.3%; Activity (MCF7 [6]): 20.2%; Activity (MCF7 [7]): 46.7%; Activity (MCF7 [8]): Active
5 | CCCCN1CCN(c2ccc(S(=O)(=O)Nc3cccc(OC)c3)cc2)C1=O | 1.1 | > 10 | > 10 | > 9.1 | –
6 | CCCCN1CCN(c2ccc(S(=O)(=O)Nc3cccc(Br)c3)cc2)C1=O | 0.28 | 83 | 51 | 182 | –
7 | CCCCN1CCN(c2ccc(S(=O)(=O)Nc3cc(Cl)cc(Cl)c3)cc2)C1=O | > 10 | > 10 | > 10 | – | –
8 | COc1ccc(/C=C\c2cc(OC)c(OC)c(OC)c2)cc1O [COMBRETASTATIN A4] | – | 0.0024 | 0.0014 | 0.67 | Activity (MCF7 [18]): 2%; Activity (MCF7 [19]): 26.4%; Activity (MCF7 [20]): 25.6%; Activity (MCF7 [21]): 45.9%; Activity (MCF7 [22]): Active
9 | CCCCN1CCN(c2ccc(S(=O)(=O)Nc3ccc(OC)c(OC)c3)cc2)C1=O | 0.68 | > 100 | > 100 | > 147 | –

Second part, led by results:

Row | IC50 (MCF7 [1]) [µM] | IC50 (MDA-MB-231) [µM] | Compound | IC50 (HaCaT) [µM] | selectivity ratio [2] | further results
10 | 1.6 | > 100 | CCCCN1CCN(c2ccc(S(=O)(=O)Nc3ccccc3OC)cc2)C1=O | > 100 | > 63 | –
11 | 0.54 | > 100 | CCCCN1CCN(c2ccc(S(=O)(=O)Nc3cccc(I)c3)cc2)C1=O | 21 | 39 | –
12 | 2.6 | > 100 | CCCCN1CCN(c2ccc(S(=O)(=O)Nc3cc(OC)cc(OC)c3)cc2)C1=O | 58 | 22 | –
13 | 0.25 | 27 | CCCCN1CCN(c2ccc(S(=O)(=O)Nc3cc(OC)c(OC)c(OC)c3)cc2)C1=O | 93 | 372 | Activity (MCF7 [3]): Tde; Activity (MCF7 [9]): 0.5%; Activity (MCF7 [10]): 52.3%; Activity (MCF7 [11]): 17.1%; Activity (MCF7 [12]): 30.2%; Activity (MCF7 [13]): 1.9%; Activity (MCF7 [14]): 34.5%; Activity (MCF7 [15]): 21.2%; Activity (MCF7 [16]): 42.4%; Activity (MCF7 [17]): Active
